Calls of active or inactive are those of the source. The calls are words filed in the database; no cut-off is given here.

In data set [1] the test system is MDA-MB-468. Description: Antiproliferative activity against human MDA-MB-468 cells measured after 48 hrs by MTT assay. It is filed as functional, cell-based. Particulars: MDA-MB-468, 48 h. The gist of the method: (§1)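 Cells grown in DMEM with 2 mM L-glutamine, penicillin/streptomycin and 5% FBS at 37 °C, 5% CO2; seeded 6000/well in 96-well plates, attached 24 h. Compounds added over a concentration range in DMSO (1% final), 48 h. MTT (2.5 mg/mL in PBS) added for 3.5 h, formazan dissolved in DMSO, OD 570 nm. Growth relative to 1% DMSO; IC50 from separate triplicate experiments.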

Data set [2] has as its system MCF7. Put plainly: Antiproliferative activity against human MCF7 cells measured after 48 hrs by MTT assay. It is filed as functional, cell-based. Particulars: MCF7, 48 h. The gist of the method: as §1
Data set [3] deals with MDA-MB-468. Description: Induction of apoptosis in human MDA-MB-468 cells at 4 uM measured after 48 hrs by Annexin V-FITC/propidium iodide staining-based flow cytometry. It is filed as functional, cell-based. In short, it runs like this: (§2)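 Cells incubated 24 h at 37 °C, 5% CO2, then given compounds in DMSO (1% final) for 48 h. Floating and trypsinized adherent cells pooled, PBS-washed, stained with annexin V-FITC plus propidium iodide in binding buffer, 15 min on ice in the dark. Flow cytometry, ≥10 000 events per sample; annexin V-positive cells scored as apoptotic.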
(Flow cytometry measures light scatter and fluorescence of single cells or particles in a stream.)

For data set [4], the system named is MDA-MB-468. Put plainly: Effect on cell cycle distribution in human MDA-MB-468 cells assessed as accumulation at G2/M-phase at 4 uM measured after 48 hrs by propidium iodide staining-based flow cytometry. It is filed as functional. The gist of the method:
(§3)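 MDA-MB-468 seeded 40,000/well in 24-well plates, 24 h at 37 °C, 5% CO2, then treated 48 h with compounds in DMSO (1% final). Cells trypsinized, washed in PBS, fixed in 70% ethanol, rehydrated in PBS, stained with propidium iodide in PBS. Phase distribution (G1, S, G2/M, polyploid, subG1) read by flow cytometry.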

The target of data set [5] is T1, Heat shock protein HSP90 (Homo sapiens) (UniProt P07900+P08238). Description: Inhibition of HSP90 in human MCF7 cells assessed as Raf-1 protein degradation at 1.5 times IC50 measured after 48 hrs by western blot analysis. It is filed as cell-based. The gist of the method:
(§4)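 Cells seeded in 6-well plates, 24 h at 37 °C, 5% CO2, then exposed 48 h to compound or 17-AAG in DMSO (1% final) or to vehicle. Lysed 2 h on ice in buffer with protease and phosphatase inhibitors, sonicated, protein measured by BCA. Equal protein run on SDS-PAGE, moved to PVDF, primary antibodies overnight at 4 °C, HRP secondary 1 h, ECL chemiluminescence.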
For orientation: In western blotting, separated proteins are transferred to a membrane and probed.

The target of data set [6] is T1, Heat shock protein HSP90 (Homo sapiens). Put plainly: Inhibition of HSP90 in human MCF7 cells assessed as ER-alpha protein degradation at 1.5 times IC50 measured after 48 hrs by western blot analysis. The format is cell-based. The gist of the method: as §4
The test system of data set [7] is MCF7. Put plainly: Effect on actin level in human MCF7 cells at 1.5 times IC50 measured after 48 hrs by western blot analysis. It is filed as cell-based. Conditions: mcf7, 48 h. In short, it runs like this: as §4
Data set [8] addresses T1, Heat shock protein HSP90 (Homo sapiens). Description: Inhibition of HSP90 in human MDA-MB-468 cells assessed as Raf-1 protein degradation at 1.5 times IC50 measured after 48 hrs by western blot analysis. It is filed as cell-based. In short, it runs like this: as §4
In data set [9] the test system is MDA-MB-468. Put plainly: Effect on actin level in human MDA-MB-468 cells at 1.5 times IC50 measured after 48 hrs by western blot analysis. It is filed as cell-based. Conditions: mda-mb-468, 48 h. The gist of the method: as §4
Data set [10] relates to MCF7. Description: Effect on HSP90 level in human MCF7 cells at 1.5 times IC50 measured after 48 hrs by western blot analysis. Conditions: mcf7, 48 h. It is filed as cell-based. In short, it runs like this: as §4
Data set [11] deals with MDA-MB-468. Description: Effect on HSP90 level in human MDA-MB-468 cells at 1.5 times IC50 measured after 48 hrs by western blot analysis. The format is cell-based. Conditions: mda-mb-468, 48 h. The gist of the method: as §4
In data set [12] the target is T1, Heat shock protein HSP90 (Homo sapiens). Description: Inhibition of HSP90 in human MCF-7 cells assessed as ER-alpha protein degradation at 1.5 times IC50 measured after 48 hrs by western blot analysis.
Data set [13] has as its system MDA-MB-468. Description: Induction of apoptosis in human MDA-MB-468 cells assessed as mortality at 15 uM measured after 48 hrs by Annexin V-FITC/propidium iodide staining-based flow cytometry. It is filed as functional. Particulars: MDA-MB-468, 48 h. In short, it runs like this: (§5)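 MDA-MB-468 cells seeded in wells, held 24 h at 37 °C in 5% CO2, then exposed to compound in DMSO (1% DMSO final) for 48 h. Floating and trypsinised adherent cells pooled, PBS-washed, stained with annexin V-FITC plus propidium iodide in binding buffer 15 min on ice in the dark. Flow cytometry, ≥10 000 events per sample; annexin V-positive cells scored apoptotic.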

The test system of data set [14] is MDA-MB-468. Put plainly: Effect on cell cycle in human MDA-MB-468 cells assessed as accumulation at subG1-phase at 15 uM measured after 48 hrs by propidium iodide staining-based FACS analysis. The format is functional. The gist of the method:
as §3

In data set [15] the target is T1, Heat shock protein HSP90 (Homo sapiens). Description: Inhibition of HSP90 in human MCF7 cells assessed as induction of prosurvival heat shock response at 1.5 times IC50 measured after 48 hrs by Western blot analysis. It is filed as cell-based. In short, it runs like this:
as §4

The test system of data set [16] is MDA-MB-468. Put plainly: Cell cycle arrest in human MDA-MB-468 cells at 15 uM measured after 48 hrs by propidium iodide staining-based FACS analysis. It is filed as functional. In short, it runs like this:
as §3

Data set [17] relates to MDA-MB-468. Description: Induction of apoptosis in human MDA-MB-468 cells at 2 uM measured after 48 hrs by Annexin V-FITC/propidium iodide staining-based flow cytometry. It is filed as functional, cell-based. The gist of the method:
as §2

Data set [18] has as its system MDA-MB-468. Description: Effect on cell cycle distribution in human MDA-MB-468 cells assessed as accumulation at G2/M-phase at 2 uM measured after 48 hrs by propidium iodide staining-based flow cytometry. The format is functional. The gist of the method:
as §3

Data set [19] relates to MCF7. Put plainly: Antiproliferative activity against human MCF7 cells measured after 5 days by MTS assay. It is filed as functional, cell-based. Particulars: MCF7, 120 h.
Data set [20] has as its system MDA-MB-468. Description: Induction of apoptosis in human MDA-MB-468 cells assessed as mortality at 10 uM measured after 48 hrs by Annexin V-FITC/propidium iodide staining-based flow cytometry. The format is functional. Conditions: MDA-MB-468, 48 h. In short, it runs like this: as §5
The test system of data set [21] is MDA-MB-468. Description: Effect on cell cycle in human MDA-MB-468 cells assessed as accumulation at subG1-phase at 10 uM measured after 48 hrs by propidium iodide staining-based FACS analysis. The format is functional. The gist of the method:
as §3

Data set [22] concerns MDA-MB-468. Description: Cell cycle arrest in human MDA-MB-468 cells at 10 uM measured after 48 hrs by propidium iodide staining-based FACS analysis. It is filed as functional. The gist of the method:
as §3

What is called IC50 is the concentration needed to halve the response being measured. Higher therefore signals weaker potency. `CN(C)CCNc1cc2c(cn1)cc(NC(=O)c1cc3ccccc3s1)c(=O)n2C`: the IC50 with MDA-MB-468 [1] is 3.57 µM; with MCF7 [2], 12 µM. The outcome in the data set with MDA-MB-468 [3] and in the data set on MDA-MB-468 [4] was Active. For the same compound, the inhibition entry in data set [5], in [6], in data set [8] and in data set [12] was “inactive” throughout. Further, the Activity result in the data set with MCF7 [7], in the data set with MDA-MB-468 [9], in the data set with MCF7 [10] and in the data set with MDA-MB-468 [11] was “Non-toxic” each time.
In general, mortality refers to the share of the test organisms that died. For the compound `Cn1c(=O)c(NC(=O)c2cccc(-c3ccccc3)c2)cc2cnc(N3CCN(CCO)CC3)cc21`, the IC50 stood at 14.7 µM with MDA-MB-468 [1] and 15.2 µM with MCF7 [2]. Further, the mortality at 15 µM in the data set with MDA-MB-468 [13] came to 80%. In the data set on MDA-MB-468 [14], the result was Active. Further, the inhibition entry in [15], in data set [5], in data set [6], in data set [8] and in data set [12] was “Active” throughout. Besides, the Activity entry in the data set with MCF7 [7] is “Non-toxic”; in the data set on MDA-MB-468 [9], “Non-toxic”; in the data set with MCF7 [10], “Toxic”; with MDA-MB-468 [11] it was “Toxic”. The result with MDA-MB-468 [16] was inactive.
As for `Cn1c(=O)c(NC(=O)c2cccc(-c3ccccc3)c2)cc2cnc(NCCN3CCOCC3)cc21`, the IC50 amounted to 1.96 µM in the data set with MDA-MB-468 [1] and 4.85 µM in the data set with MCF7 [2]. The outcome in the data set with MDA-MB-468 [17] was inactive. Besides, the result in the data set with MDA-MB-468 [18] was Active. Moreover, the inhibition entry in data set [5], in data set [6], in data set [8] and in data set [12] was “Active” each time. In addition, the Activity entry with MCF7 [7], in the data set on MDA-MB-468 [9], in the data set on MCF7 [10] and with MDA-MB-468 [11] was “Non-toxic” each time.
In the case of `CCCNc1cc2c(cn1)cc(NC(=O)c1cccc(-c3ccccc3)c1)c(=O)n2C`, the IC50 in the data set with MDA-MB-468 [1] turned out to be 1.87 µM; with MCF7 [2], 6 µM. For the same compound, the outcome in the data set on MDA-MB-468 [17] was inactive. Also, the outcome with MDA-MB-468 [18] was Active. Besides, the inhibition entry in data set [5], in [6], in data set [8] and in [12] was “Active” in each case. For the same compound, the Activity result in the data set on MCF7 [7], in the data set with MDA-MB-468 [9], with MCF7 [10] and with MDA-MB-468 [11] was “Non-toxic” each time.
Turning to `CN(C)CCNc1cc2c(cn1)cc(NC(=O)c1ccc(Cl)cc1)c(=O)n2C`, the IC50 was 1.64 µM in the data set on MDA-MB-468 [1] and 3.09 µM in the data set with MCF7 [2]. The result in the data set on MDA-MB-468 [17] and in the data set on MDA-MB-468 [18] was Active. Further, the inhibition entry in data set [5], in data set [6], in data set [8] and in data set [12] was “Active” throughout. For the same compound, the Activity entry in the data set on MCF7 [7], in the data set on MDA-MB-468 [9], in the data set on MCF7 [10] and in the data set with MDA-MB-468 [11] was “Non-toxic” each time.
Take `C=CCNC1=C2C[C@@H](C)C[C@H](OC)[C@H](O)[C@@H](C)/C=C(\C)[C@H](OC(N)=O)[C@@H](OC)/C=C\C=C(/C)C(=O)NC(=CC1=O)C2=O` [TANESPIMYCIN]: the IC50 with MDA-MB-468 [1] was determined as 1.57 µM; with MCF7 [2], 0.029 µM; with MCF7 [19] it was 0.005 µM. The outcome in the data set on MDA-MB-468 [18] was Active.
Regarding `COc1ccc(C(=O)Nc2cc3cnc(N4CCN(CCO)CC4)cc3n(C)c2=O)cc1`, the IC50 with MDA-MB-468 [1] amounted to 10.5 µM; in the data set with MCF7 [2] it was 8.59 µM. In the data set on MDA-MB-468 [20], the mortality at 10 µM was determined as 40%. The result in the data set with MDA-MB-468 [21] was Active. Also, the inhibition result in data set [5], in data set [6], in data set [8] and in data set [12] was “Active” each time. The Activity entry with MCF7 [7], with MDA-MB-468 [9], in the data set on MCF7 [10] and with MDA-MB-468 [11] was “Non-toxic” in each case. Moreover, the result in the data set on MDA-MB-468 [22] was inactive.
Consider `CN(C)CCNc1cc2c(cn1)cc(NC(=O)c1cccc(-c3ccccc3)c1)c(=O)n2C`, for which the IC50 with MDA-MB-468 [1] amounted to 1.68 µM; with MCF7 [2] it was 1.93 µM. Besides, in the data set on MDA-MB-468 [17], the result was Active. Besides, the result with MDA-MB-468 [18] was inactive. Besides, the inhibition entry in data set [15], in [5], in data set [6], in data set [8] and in [12] was “Active” each time. Also, the Activity entry is listed as “Non-toxic” in the data set with MCF7 [7], “Non-toxic” in the data set on MDA-MB-468 [9], “Toxic” in the data set on MCF7 [10] and “Toxic” in the data set with MDA-MB-468 [11].

(Values after ChEMBL document CHEMBL3822361, “Novel 1,6-naphthyridin-2(1H)-ones as potential anticancer agents targeting Hsp90” (Eur J Med Chem, 2016).)
